Test results from ChEMBL document CHEMBL3875151, “Design, synthesis, biological evaluation and molecular docking study on peptidomimetic analogues of XK469” (Eur J Med Chem, 2016).
Active and inactive are the calls of the source. The rule behind the calls is not given here.

How the values were obtained:
[1] = Antiproliferative activity against human MCF7 cells after 48 hrs by MTT assay; type: functional, cell-based; conditions: MCF7, 48 h
Procedure, shortened: (§1)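 Cells kept in RPMI-1640 with 10% heat-inactivated FBS, 37°C, 5% CO2. 10^4 cells/well seeded, compounds (dissolved in DMSO or PBS, diluted in medium) added after 4 h at final 200, 150, 100, 50 and 10 μM for 48 h. MTT then 4 h, formazan dissolved in DMSO, OD 570 nm. Growth inhibition vs medium control; IC50 from inhibition ratios; three independent experiments in triplicate.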

[2] = Antiproliferative activity against human HeLa cells after 48 hrs by MTT assay; type: functional, cell-based; procedure, shortened: as §1
[3] = Antiproliferative activity against human K562 cells after 48 hrs by MTT assay; type: functional, cell-based; conditions: K562, 48 h; procedure, shortened: as §1
Mus musculus [4] = test: Toxicity in Balb/c mouse xenografted with […] cells assessed as body weight at 10 mg/kg/day, ig administered 6 days per week for two consecutive weeks (reference value: 20.17 +/- 3.66 g); type: organism-based; conditions: in vivo, po, 144 h
[5] = Anti-metastatic activity against H22 cells xenografted in Balb/c mouse assessed as inhibition of metastasized nodes on lung surface at 10 mg/kg/day, ig administered 6 days per week for two consecutive weeks measured on day 13 post dose by microscopic method relative to control; type: functional; conditions: po
Procedure, shortened: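 BALB/c mice (18~22 g, both sexes) injected via tail vein with 6 × 10^6 H22 ascites cells. After 24 h, randomized into groups of 10. Compounds given intragastrically at 10 mg/kg in 0.5% CMC-Na (2 mg/ml), vehicle to controls. Lung-surface metastatic nodes counted under microscope; inhibition rate from mean node counts vs vehicle group.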

[6] = Anti-metastatic activity against H22 cells xenografted in Balb/c mouse assessed as lung weight at 10 mg/kg/day, ig administered 6 days per week for two consecutive weeks measured on day 12 post last dose (reference value: 0.287 +/- 0.117 g); type: functional
Mus musculus [7] = test: Toxicity in Balb/c mouse xenografted with […] cells assessed as mouse survival at 10 mg/kg/day, ig administered 6 days per week for two consecutive weeks; type: organism-based; conditions: in vivo, po, 144 h
Procedure, shortened: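 H22 hepatocarcinoma ascites from BALB/c donor mice was diluted 1:4 in saline (3 × 10^7 cells/ml), and 0.2 mL (6 × 10^6 cells) was injected via tail vein into BALB/c mice weighing 18~22 g. After 24 h, mice were weighed and randomised into 7 groups of 10, half of each sex. Compound was given intragastrically at 2 mg/ml in 0.5% CMC-Na, with vehicle controls. Surviving animals were counted against the original number per group.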

[8] = target: DNA topoisomerase 2-alpha (Homo sapiens) (UniProt P11388); test: Inhibition of human topoisomerase-2 alpha-mediated kinetoplast DNA decatenation after 15 mins by ethidium bromide staining based agarose gel electrophoresis
Procedure, shortened: (§2)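 Human topo IIα (0.5 units) with 20 µg/mL kDNA in 50 mM Tris-HCl pH 8.0, 0.5 mM DTT, 10 mM MgCl2, 2 mM ATP. Compounds at 3.15, 12.5, 50 and 200 µM, 15 min at 37°C; stopped with SDS/glycerol. Products run on 1% agarose, 50 V, 50 min, ethidium bromide-stained, viewed under UV. Controls without enzyme and without inhibitor; etoposide reference.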

[9] = Antiproliferative activity against human NCI60 cells after 48 hrs by SRB assay; type: functional, cell-based; conditions: NCI60, 48 h
[10] = target: DNA topoisomerase 2-alpha (Homo sapiens) (UniProt P11388); test: Inhibition of human topoisomerase-2 alpha-mediated kinetoplast DNA decatenation at 3.15 to 200 uM after 15 mins by ethidium bromide staining based agarose gel electrophoresis; procedure, shortened: as §2
[11] = target: DNA topoisomerase 2-alpha (Homo sapiens) (UniProt P11388); test: Inhibition of human topoisomerase-2 alpha-mediated kinetoplast DNA decatenation at 3.15 to 200 uM after 15 mins by ethidium bromide staining based agarose gel electrophoresis relative to etoposide; procedure, shortened: as §2

DNA topoisomerase 2-alpha (Homo sapiens), sequence (P11388 whole entry): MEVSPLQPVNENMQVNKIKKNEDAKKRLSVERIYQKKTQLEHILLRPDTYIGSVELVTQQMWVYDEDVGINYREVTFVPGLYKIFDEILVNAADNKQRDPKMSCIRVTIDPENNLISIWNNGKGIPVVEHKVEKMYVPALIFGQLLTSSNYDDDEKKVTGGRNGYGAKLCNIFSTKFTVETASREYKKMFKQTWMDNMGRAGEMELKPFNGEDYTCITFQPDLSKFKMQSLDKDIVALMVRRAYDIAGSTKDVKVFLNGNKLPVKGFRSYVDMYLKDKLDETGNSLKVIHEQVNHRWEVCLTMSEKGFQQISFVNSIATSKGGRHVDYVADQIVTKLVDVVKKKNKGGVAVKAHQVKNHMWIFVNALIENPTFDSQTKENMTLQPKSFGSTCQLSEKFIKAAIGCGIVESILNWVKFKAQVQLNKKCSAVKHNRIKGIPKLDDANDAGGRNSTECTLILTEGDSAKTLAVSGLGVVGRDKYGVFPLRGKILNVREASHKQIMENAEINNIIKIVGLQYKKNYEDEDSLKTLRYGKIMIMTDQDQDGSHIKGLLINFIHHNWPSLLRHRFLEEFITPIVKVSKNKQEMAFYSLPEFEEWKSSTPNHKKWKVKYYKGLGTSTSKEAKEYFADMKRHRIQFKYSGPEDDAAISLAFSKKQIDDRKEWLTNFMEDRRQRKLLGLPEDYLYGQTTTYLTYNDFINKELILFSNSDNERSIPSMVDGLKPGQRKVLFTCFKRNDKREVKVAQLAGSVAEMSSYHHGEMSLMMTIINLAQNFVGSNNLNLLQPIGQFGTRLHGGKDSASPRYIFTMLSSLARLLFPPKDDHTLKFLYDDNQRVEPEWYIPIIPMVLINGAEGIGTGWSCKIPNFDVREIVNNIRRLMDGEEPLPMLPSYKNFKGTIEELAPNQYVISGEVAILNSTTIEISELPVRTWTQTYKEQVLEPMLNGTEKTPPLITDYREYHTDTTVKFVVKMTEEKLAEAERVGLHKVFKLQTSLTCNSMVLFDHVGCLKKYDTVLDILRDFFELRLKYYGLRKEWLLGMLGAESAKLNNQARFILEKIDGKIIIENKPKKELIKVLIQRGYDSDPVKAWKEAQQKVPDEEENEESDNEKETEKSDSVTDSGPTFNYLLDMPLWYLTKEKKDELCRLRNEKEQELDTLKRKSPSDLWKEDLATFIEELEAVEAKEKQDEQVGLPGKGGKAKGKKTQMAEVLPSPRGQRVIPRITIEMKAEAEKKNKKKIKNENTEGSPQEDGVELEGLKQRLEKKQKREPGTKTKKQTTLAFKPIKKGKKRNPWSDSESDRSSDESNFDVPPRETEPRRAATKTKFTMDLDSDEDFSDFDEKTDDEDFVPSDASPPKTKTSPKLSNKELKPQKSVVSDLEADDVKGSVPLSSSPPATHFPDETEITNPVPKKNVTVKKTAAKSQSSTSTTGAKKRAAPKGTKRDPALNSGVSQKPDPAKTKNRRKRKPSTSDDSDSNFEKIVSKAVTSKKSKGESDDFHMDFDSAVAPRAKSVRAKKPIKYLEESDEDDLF

| SMILES | IC50 [1] | IC50 [2] | IC50 [3] | other results |
| --- | --- | --- | --- | --- |
| Cc1nc2ccc(Cl)cc2nc1Oc1ccc(C(=O)N[C@@H](Cc2ccccc2)C(=O)O)cc1 | 20.2 µM | 20.2 µM | 21.5 µM | – |
| COC(=O)[C@H](C)NC(=O)c1ccc(Oc2nc3ccccc3nc2C)cc1 | 38.4 µM | 32.2 µM | 45.5 µM | – |
| CC[C@@H](C)[C@H](NC(=O)c1ccc(Oc2nc3ccccc3nc2NC(C)(C)C)cc1)C(=O)O | 11.3 µM | 13.4 µM | 18.3 µM | Activity (Mus musculus [4]): 21.84 g; inhibition in vivo at 10 mg/kg/day [5]: 27.6%; Activity [6]: 0.211 g; Activity (Mus musculus [7]): Non-Toxic |
| CC(C)(C)Nc1nc2ccccc2nc1Oc1ccc(C(=O)NCC(=O)O)cc1 | > 50 µM | > 50 µM | > 50 µM | – |
| CCCCCCCCCCCCNc1nc2ccccc2nc1Oc1ccc(C(=O)N[C@H](C(=O)O)[C@H](C)CC)cc1 | 30.4 µM | 35.5 µM | 21.5 µM | – |
| COC(=O)[C@H](CC(C)C)NC(=O)c1ccc(Oc2nc3ccc(Cl)cc3nc2C)cc1 | 22.8 µM | 37.6 µM | 32.6 µM | – |
| Cc1nc2ccccc2nc1Oc1ccc(C(=O)N[C@@H](CC(C)C)C(=O)O)cc1 | 14.7 µM | 17.3 µM | 19.5 µM | Activity (Mus musculus [4]): 22.46 g; inhibition in vivo at 10 mg/kg/day [5]: 11%; Activity [6]: 0.238 g; Activity (Mus musculus [7]): Non-Toxic |
| CCCCCCCCCCCCNc1nc2ccccc2nc1Oc1ccc(C(=O)N[C@@H](C)C(=O)O)cc1 | 4.11 µM | 6.24 µM | 3.28 µM | Activity (Mus musculus [4]): 24.62 g; inhibition in vivo at 10 mg/kg/day [5]: 42.5%; inhibition [8]: Dose-dependent effect; Activity [6]: 0.23 g |
| C[C@@H](Oc1ccc(Oc2cnc3ccc(Cl)cc3n2)cc1)C(=O)O [R(+)XK469] | – | – | – | IC50 [9]: 70 µM |
| Cc1nc2cc(Cl)ccc2nc1Oc1ccc(C(=O)N[C@@H](CC(C)C)C(=O)O)cc1 | 17.4 µM | 25 µM | 21.3 µM | – |
| COc1cccc2c1C(=O)c1c(O)c3c(c(O)c1C2=O)C[C@@](O)(C(=O)CO)C[C@@H]3O[C@H]1C[C@H](N)[C@H](O)[C@H](C)O1 [DOXORUBICIN] | – | 11.5 µM | 13.5 µM | Activity (Mus musculus [4]): 23.32 g; inhibition in vivo at 10 mg/kg/day [5]: 59.9%; Activity [6]: 0.217 g |
| CC[C@@H](C)[C@H](NC(=O)c1ccc(Oc2nc3ccccc3nc2C)cc1)C(=O)OC | 36.1 µM | > 50 µM | 38.3 µM | – |
| Cc1nc2ccc(Cl)cc2nc1Oc1ccc(C(=O)N[C@@H](CC(C)C)C(=O)O)cc1 | 15.1 µM | 16.4 µM | 14.5 µM | Activity (Mus musculus [4]): 23.25 g; inhibition in vivo at 10 mg/kg/day [5]: 14.8%; Activity [6]: 0.254 g; Activity (Mus musculus [7]): Non-Toxic |
| COC(=O)[C@H](Cc1ccccc1)NC(=O)c1ccc(Oc2nc3ccccc3nc2NC(C)(C)C)cc1 | > 50 µM | > 50 µM | 10.3 µM | – |
| CCCCCCCCCCCCNc1nc2ccccc2nc1Oc1ccc(C(=O)N[C@H](C(=O)OC)[C@H](C)CC)cc1 | 43.3 µM | 40.3 µM | 30.8 µM | – |
| COC(=O)[C@H](Cc1ccccc1)NC(=O)c1ccc(Oc2nc3cc(Cl)ccc3nc2C)cc1 | 25.5 µM | 28.8 µM | 27.5 µM | – |
| COC(=O)CNC(=O)c1ccc(Oc2nc3ccccc3nc2NC(C)(C)C)cc1 | > 50 µM | > 50 µM | > 50 µM | – |

| SMILES | IC50 [1] | IC50 [2] | IC50 [3] | other results |
| --- | --- | --- | --- | --- |
| COC(=O)[C@H](C)NC(=O)c1ccc(Oc2nc3ccc(Cl)cc3nc2C)cc1 | 33.8 µM | 42.5 µM | 26 µM | – |
| COc1cc([C@@H]2c3cc4c(cc3[C@@H](O[C@@H]3O[C@@H]5CO[C@@H](C)O[C@H]5[C@H](O)[C@H]3O)[C@H]3COC(=O)[C@H]23)OCO4)cc(OC)c1O | – | – | – | inhibition [10]: Active |
| CCCCCCCCCCCCNc1nc2ccccc2nc1Oc1ccc(C(=O)N[C@@H](C)C(=O)OC)cc1 | 33.8 µM | 28.5 µM | 26.7 µM | – |
| C[C@H](NC(=O)c1ccc(Oc2nc3ccccc3nc2NC(C)(C)C)cc1)C(=O)O | 29.4 µM | 23.4 µM | 26.4 µM | – |
| CC(C)(C)Nc1nc2ccccc2nc1Oc1ccc(C(=O)N[C@@H](Cc2ccccc2)C(=O)O)cc1 | 25.3 µM | 20.5 µM | 15.2 µM | – |
| CC[C@@H](C)[C@H](NC(=O)c1ccc(Oc2nc3ccccc3nc2NC(C)(C)C)cc1)C(=O)OC | 33.4 µM | 31.9 µM | 38.7 µM | – |
| COC(=O)[C@H](CC(C)C)NC(=O)c1ccc(Oc2nc3ccccc3nc2NC(C)(C)C)cc1 | > 50 µM | > 50 µM | > 50 µM | – |
| CC(C)C[C@H](NC(=O)c1ccc(Oc2nc3ccccc3nc2NC(C)(C)C)cc1)C(=O)O | 40.3 µM | 39.2 µM | 42.3 µM | – |
| Cc1nc2ccccc2nc1Oc1ccc(C(=O)N[C@@H](C)C(=O)O)cc1 | 25.6 µM | 22.3 µM | 28.1 µM | – |
| CCCCCCCCCCCCNc1nc2ccccc2nc1Oc1ccc(C(=O)N[C@@H](Cc2ccccc2)C(=O)O)cc1 | 6.79 µM | 9.19 µM | 7.37 µM | inhibition [10]: Active; Activity (Mus musculus [4]): 20.85 g; inhibition in vivo at 10 mg/kg/day [5]: 33.7%; Activity [6]: 0.197 g; fold change (FC) [11]: 4 |
| CC[C@@H](C)[C@H](NC(=O)c1ccc(Oc2nc3ccccc3nc2C)cc1)C(=O)O | 35.7 µM | 33.2 µM | 30.5 µM | – |
| COC(=O)[C@H](C)NC(=O)c1ccc(Oc2nc3ccccc3nc2NC(C)(C)C)cc1 | 38.4 µM | 55.2 µM | 42.2 µM | – |
| CCCCCCCCCCCCNc1nc2ccccc2nc1Oc1ccc(C(=O)N[C@@H](Cc2ccccc2)C(=O)OC)cc1 | 33.4 µM | 34.4 µM | 30.5 µM | – |
| Cc1nc2cc(Cl)ccc2nc1Oc1ccc(C(=O)N[C@@H](C)C(=O)O)cc1 | 19.4 µM | 30 µM | 20.9 µM | – |
| COC(=O)[C@H](CC(C)C)NC(=O)c1ccc(Oc2nc3cc(Cl)ccc3nc2C)cc1 | 19.1 µM | 18.6 µM | 22 µM | – |
| COC(=O)[C@H](CC(C)C)NC(=O)c1ccc(Oc2nc3ccccc3nc2C)cc1 | 25.5 µM | 21.6 µM | 22.6 µM | – |
